From PubChem
In the library only some 2.2% were active in any assay of this set; here they are far more common.
SIAE inh: human SIAE inhibitors, primary screen, biochemical, fluorescence polarization, FP-Rh probe, 1536-well HTS; inhibition, % at 9.66 µM; 370,000 tested, 0.69% active; Sialate O-acetylesterase (Homo sapiens), Q9HAT2; SIAE FP-Rh probe binding;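 active = inhibition above a cutoff: mean of compounds within the control limits plus 3 SD of those, cut at about 17% in these data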
mABHD4 FP: ABHD4 inhibitors, primary screen, biochemical, fluorescence polarization, mouse; (Lyso)-N-acylphosphatidylethanolamine lipase (Mus musculus), Q8VD66; purified mABHD4, FP-Rh probe fluorescence polarization; inhibition, % at 8.92 µM; 370,000 tested, 0.54% active;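 active = inhibition exceeding the mean over every tested compound plus 3 SD, cut at about 30% in these data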
Target sequence (Q8VD66 whole entry, looked up): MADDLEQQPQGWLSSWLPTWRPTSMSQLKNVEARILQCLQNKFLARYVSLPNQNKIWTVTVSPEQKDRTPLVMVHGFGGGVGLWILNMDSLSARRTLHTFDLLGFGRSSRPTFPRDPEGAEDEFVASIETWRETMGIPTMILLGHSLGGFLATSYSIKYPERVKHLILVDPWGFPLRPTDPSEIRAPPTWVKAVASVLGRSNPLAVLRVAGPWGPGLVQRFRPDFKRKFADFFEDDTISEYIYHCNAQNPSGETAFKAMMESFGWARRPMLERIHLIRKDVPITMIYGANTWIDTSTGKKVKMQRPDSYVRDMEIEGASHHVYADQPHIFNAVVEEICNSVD
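System: mouse ABHD4 enzyme, wild type / Medium: HEPES pH 7.0, NaCl, Pluronic buffer / Reagent: FP-Rh activity-based fluorescent probe / Control set: S159A mutant high control, sample median low control / Detection: fluorescence polarization with parallel and perpendicular emission, 525/598 nm / Schedule: 45 min + 60 min at 25 °C / Compound dosing: 8.92 µM, single dose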
LEDGF integ inh: blockers of LEDGF/p75-dependent integrase strand transfer – biochemical, TR-FRET, high throughput, primary screen; HIV-1 integrase (with human LEDGF/p75); TR-FRET IN-LEDGF/p75 DNA integration, Eu/Cy5; inhibition, % at 3.7 µM; 370,000 tested, 0.64% active; AID 743269, 2014;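 active = inhibition above the screen-wide mean plus 3 SD, cut at about 13% in these data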;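 also: signal is the Cy5 over europium emission ratio at 671 and 618 nm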
HTRA1 inhibitor: HTRA1 serine protease inhibitors, primary screen, biochemical, fluorescence polarization, HTS | Q92743 | recombinant HTRA1, FP-rhodamine activity-based probe | inhibition, % at 5.96 µM | 340,000 tested, 0.5% active | AID 504803, 2011; in the data active = inhibition above about 36%
TCR-CD3 inh: inhibitors of human TCR-CD3 interaction, primary screen, biochemical, fluorescence, TAMRA-labeled TCR probe; T-cell receptor (TCR); inhibition, % at 9.4 µM; 360,000 tested, 0.37% active; AID 651800, 2012;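 also: recombinant mutant TCR 2C K166C tagged with TAMRA read by polarization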
TDP2 inh: human TDP2 enzyme inhibitors, primary screen, biochemical, epi absorbance, recombinant enzyme. T5PNP hydrolysis, p-nitrophenol absorbance 415 nm. inhibition, % at 12.8 µM. 370,000 tested, 0.34% active. Tyrosyl-DNA phosphodiesterase 2 (Homo sapiens), O95551. AID 720702, 2013;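 active = inhibition above the mean of all tested compounds plus 3 SD, set per campaign, cut at about 25% in these data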
Target sequence (O95551 whole entry, looked up): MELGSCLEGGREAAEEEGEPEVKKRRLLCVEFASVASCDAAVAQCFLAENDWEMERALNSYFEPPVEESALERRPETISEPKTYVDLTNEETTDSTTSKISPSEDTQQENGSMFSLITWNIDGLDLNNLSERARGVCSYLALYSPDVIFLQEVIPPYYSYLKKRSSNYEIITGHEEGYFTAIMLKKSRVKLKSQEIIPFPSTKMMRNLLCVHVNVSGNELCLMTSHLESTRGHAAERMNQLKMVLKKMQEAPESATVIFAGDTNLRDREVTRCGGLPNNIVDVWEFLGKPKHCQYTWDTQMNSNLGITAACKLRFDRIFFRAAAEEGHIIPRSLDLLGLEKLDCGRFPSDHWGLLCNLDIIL
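Evaluation: % inhibition relative to enzyme-containing and enzyme-free wells. Material: recombinant human TDP2. Benchmarks: enzyme-free and DMSO wells. Timing: enzyme reaction with compound for 2 h at 37 °C. Compound dosing: 12.8 µM only. Measured by: p-Nitrophenol epi absorbance. Reagent: T5PNP substrate at 5 mM, a TopII-DNA adduct mimic. Replication: single well per compound.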
HTRA1 conf: HTRA1 protease inhibitors, retest, confirmation, biochemical, fluorescence polarization; 1,600 tested, 66% active; recombinant HTRA1, FP-rhodamine activity-based probe; shares compounds with HTRA1 inhibitor; inhibition, % at 5.96 µM;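 active = mean inhibition over three repeats above a set limit taken from the earlier primary screen, cut at about 37% in these data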;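 also: inhibitors block probe binding so polarization drops and inhibition rises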
BSA probe FL: compounds interfering with TAMRA-BSA probe, counter-screen for TCR-CD3 interaction inhibitor project, biochemical, fluorescence, TAMRA-labeled BSA. 1,200 tested, 10% active. inhibition, % at 9.4 µM. AID 652035, 2013. TAMRA-labeled BSA probe fluorescence counterscreen. shares compounds with TCR-CD3 inh; in the data active = inhibition above about 23%
TCR-CD3 conf: TCR-CD3 interaction inhibitors, retest, confirmation, biochemical, fluorescence, TAMRA-labeled TCR probe; AID 652036, 2013; 1,200 tested, 48% active; shares compounds with TCR-CD3 inh; TAMRA-labeled TCR probe fluorescence binding assay; inhibition, % at 9.4 µM
mABHD4 conf: ABHD4 inhibitors, retest, confirmation, biochemical, fluorescence polarization, mouse; AID 720658, 2013; 1,800 tested, 55% active; inhibition, % at 8.92 µM; shares compounds with mABHD4 FP; purified mABHD4, FP-Rh probe fluorescence polarization;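 active = mean inhibition across replicates above the hit cutoff set in the primary screen, cut at about 30% in these data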
TDP2 confirm: human TDP2 enzyme inhibitors, retest, confirmation, biochemical, epi absorbance, recombinant enzyme | 1,100 tested, 22% active | absorbance read-out | inhibition, % at 12.8 µM | shares compounds with TDP2 inh | AID 743263, 2014; in the data active = inhibition above about 25%
IN multimer act: HIV-1 IN multimer formation enhancers, counter-screen for LEDGF/p75 integration inhibitor project, biochemical, TR-FRET. 2,000 tested, 17% active. AID 1053131, 2014. TR-FRET HIV-1 integrase multimerization. shares compounds with LEDGF integ inh. activation, % at 7.7 µM; in the data active = activation above about 8.9%
TRFRET interf: TR-FRET optical interference artefacts, confirmation, artefact control for LEDGF/p75-dependent integration inhibitor project, biochemical, HIV-1 IN multimerization; 2,000 tested, under 10 active; TR-FRET optical interference counterscreen; inhibition, % at 7.7 µM; shares compounds with LEDGF integ inh;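 active = inhibition above the mean over all tested compounds plus 3 SD, which no compound reached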
IN-LEDGF confirm: inhibitors of HIV-1 IN-LEDGF/p75 DNA integration, confirmation, biochemical, TR-FRET; shares compounds with LEDGF integ inh; TR-FRET LEDGF/p75-dependent HIV-1 integration; inhibition, % at 3.7 µM; 2,000 tested, 36% active; in the data active = inhibition above about 14%
SIAE confirm: human SIAE inhibitors, retest, confirmation, biochemical, fluorescence polarization, FP-Rh probe, triplicate; shares compounds with SIAE inh; SIAE FP-Rh activity-based probe; inhibition, % at 9.66 µM; 2,300 tested, 13% active;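 active = mean inhibition of the replicates above the hit cutoff set in the primary screen, cut at about 17% in these data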;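 also: inhibitors lower polarization as more probe stays unbound to SIAE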
A number is an active result. Rule as the data show it, unless noted: active = inhibition above about 19%; inactive = the rest.

Screening O=[N+]([O-])c1cc(Br)c(O)c(C=Nc2ccc(N3CCOCC3)cc2)c1 returned SIAE inh 29, mABHD4 FP 45, LEDGF integ inh 26, HTRA1 inhibitor 40, TCR-CD3 inh 49, TDP2 inh inactive, HTRA1 conf inactive, mABHD4 conf inactive, IN multimer act 8.9, TRFRET interf inactive, IN-LEDGF confirm 15 and SIAE confirm inactive.
Screening Cc1cc2nc3ccc(N(C)C)cc3nc2cc1N returned SIAE inh 29.7, mABHD4 FP 56.8, LEDGF integ inh 30.7, HTRA1 inhibitor 66.0, TCR-CD3 inh 93.0, TDP2 inh inactive, HTRA1 conf 59.8, BSA probe FL 48.3, TCR-CD3 conf 72.3, mABHD4 conf inactive, IN multimer act 15.0, TRFRET interf inactive, IN-LEDGF confirm 72.5 and SIAE confirm 31.8.
Screening CCC(=O)NC(c1ccc(Cl)cc1Cl)c1ccc2cccnc2c1O (configuration not stated) returned SIAE inh 19, mABHD4 FP inactive, LEDGF integ inh inactive, HTRA1 inhibitor 74, TCR-CD3 inh inactive, TDP2 inh inactive, HTRA1 conf 73 and SIAE confirm inactive.
CC(=O)NC(c1ccccc1)c1cc(Cl)c2cccnc2c1O (configuration not stated) was read as SIAE inh 20.2, mABHD4 FP inactive, LEDGF integ inh inactive, HTRA1 inhibitor 70.5, TCR-CD3 inh inactive, TDP2 inh inactive, HTRA1 conf 72.1 and SIAE confirm 17.2.
O=c1ccc2c(-c3ccccc3)c3ccc(O)cc3oc-2c1 was read as SIAE inh 36, mABHD4 FP 43, LEDGF integ inh inactive, HTRA1 inhibitor 60, TCR-CD3 inh inactive, TDP2 inh inactive, HTRA1 conf 61, mABHD4 conf 81 and SIAE confirm 36.
For CCn1nc([N+](=O)[O-])c(C(C#N)c2nc3cc(C(F)(F)F)ccc3s2)c(Cl)c1=O (configuration not stated) the results were SIAE inh 23, mABHD4 FP 85, LEDGF integ inh inactive, HTRA1 inhibitor 79, TCR-CD3 inh inactive, TDP2 inh inactive, HTRA1 conf 76, mABHD4 conf 101 and SIAE confirm 18.
`COC(=O)[C@H](Cc1ccccc1)N[C@H](c1ccc(OC)cc1)[C@@H](O)Cc1ccccc1` gave SIAE inh inactive, mABHD4 FP inactive, LEDGF integ inh inactive, TCR-CD3 inh inactive and TDP2 inh inactive.
`Cc1c(Br)c(O)c(Br)c2sc(=O)oc12` gave SIAE inh 28.9, mABHD4 FP 67.1, LEDGF integ inh 55.2, HTRA1 inhibitor 47.1, TCR-CD3 inh 25.0, TDP2 inh 42.0, HTRA1 conf inactive, BSA probe FL inactive, TCR-CD3 conf inactive, mABHD4 conf 66.2, TDP2 confirm inactive, IN multimer act inactive, TRFRET interf inactive, IN-LEDGF confirm 13.7 and SIAE confirm inactive.
Screening COC(=O)CCC(=O)OC1(C)C(=O)C=C2C=C(C3CC3)N(C3CCCC3)C=C2C1=O (configuration not stated) returned SIAE inh inactive, mABHD4 FP inactive, LEDGF integ inh inactive, HTRA1 inhibitor inactive, TCR-CD3 inh inactive and TDP2 inh inactive.
`CCCC(=O)NC(c1ccc(OC)c(OC)c1)c1cc(Cl)c2cccnc2c1O` (configuration not stated) gave SIAE inh 19.7, mABHD4 FP inactive, LEDGF integ inh inactive, HTRA1 inhibitor 46.4, TCR-CD3 inh inactive, TDP2 inh inactive, HTRA1 conf 66.1 and SIAE confirm inactive.
For Cc1ccc2c(c1)c1c3n2CCN(C(=O)CN2CCN(C)CC2)C3CCC1 (configuration not stated) the results were SIAE inh inactive, mABHD4 FP inactive, LEDGF integ inh inactive, HTRA1 inhibitor inactive, TCR-CD3 inh inactive and TDP2 inh inactive.
CCN(C(=O)CSc1nc2cc(C(=O)O)ccc2c(=O)n1-c1ccccc1F)C1CCS(=O)(=O)C1 (configuration not stated) was read as SIAE inh inactive, mABHD4 FP inactive, LEDGF integ inh inactive, HTRA1 inhibitor inactive, TCR-CD3 inh inactive and TDP2 inh inactive.
